APJ antag: antagonists of human APJ apelin receptor | 330,000 tested, 0.32% active | CHO-K1 APJ beta-arrestin complementation, luminescence | P35414 | inhibition, % at 20 µM;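 active = inhibition above about 40% at 20 µM, limit read from the data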;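 also: cells challenged with 10 nM apelin-13 agonist together with compound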
CCR6 antag: CCR6 (human) receptor antagonism. AID 493098. CHO-K1 CCR6 PathHunter beta-arrestin, luminescence, CCL20-stimulated. 340,000 tested, 0.49% active. inhibition, % at 20 µM;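 active = compounds whose inhibition of the agonist-driven luminescence signal at 20 µM reaches about 50%, limit read from the data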;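 also: cells stimulated with CCL20 at 14 nM final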
B2AR ag: activates human beta-2 adrenergic receptor causing internalization | P07550 | Am2.2-beta2AR cells, FAP receptor internalization, flow cytometry | response, % (no concentration beside the values) | 340,000 tested, 0.43% active;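 active = response above a set limit, near 3 SD of response in nonfluorescent compounds, cut at about 42% in these data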
Target sequence (P07550 whole entry, looked up): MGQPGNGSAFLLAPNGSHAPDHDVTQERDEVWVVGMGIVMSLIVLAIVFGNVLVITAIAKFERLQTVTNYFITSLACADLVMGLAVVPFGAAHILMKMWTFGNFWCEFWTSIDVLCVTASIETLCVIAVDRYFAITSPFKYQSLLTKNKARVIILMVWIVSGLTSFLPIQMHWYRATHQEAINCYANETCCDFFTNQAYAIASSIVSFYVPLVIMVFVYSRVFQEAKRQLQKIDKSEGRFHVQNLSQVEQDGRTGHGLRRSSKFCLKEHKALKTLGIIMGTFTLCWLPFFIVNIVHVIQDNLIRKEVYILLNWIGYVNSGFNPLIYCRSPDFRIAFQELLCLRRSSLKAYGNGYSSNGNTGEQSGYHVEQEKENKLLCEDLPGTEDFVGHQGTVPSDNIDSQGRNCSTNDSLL
EBI2 antag: EBI2 (human) antagonism; inhibition, % at 5 µM; P32249; AID 651636; 360,000 tested, 0.81% active; EBI2 beta-arrestin recruitment, luminescence, 7a,25-OHC stimulated; in the data active = inhibition above about 38%;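 also: enzyme fragment complementation signal reports receptor beta-arrestin coupling in cells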
APJ agonist: activates the human apelin receptor APJ | 330,000 tested, 0.11% active | activation, % at 20 µM | CHO-K1 APJ PathHunter beta-arrestin, luminescence; 0% DMSO wells, 100% apelin;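 active = activation more than six SD over the plate average, tested at 20 µM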
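Assay system: engineered CHO-K1 APJ arrestin reporter cells; Amount: 1000 CHO-K1 reporter cells seeded per well; Dosing: one dose, 20 µM compound, 1% DMSO; Times: compound stimulation 90 min at 25 °C, detection 60 min; Measured by: luminescent beta-gal fragment complementation, chemiluminescent substrate; Read-out: APJ–arrestin association signal; Controls: DMSO vs Apelin-13 10 nM.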
CXCR6 block: CXCR6 (human) receptor inhibition; CHO-K1 PathHunter CXCR6 beta-arrestin, luminescence; AID 602244; inhibition, % at 20 µM; O00574; 360,000 tested, 0.36% active; in the data active = inhibition above about 34%, passing the limit was not always enough;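 also: antagonist mode with CXCL16 agonist at 10 nM final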
EBI2 conf: EBI2 (human) antagonism, single concentration confirmation. inhibition, % at 5 µM. 2,400 tested, 29% active. shares compounds with EBI2 antag. AID 651997. EBI2 beta-arrestin luminescence, 7a,25-OHC antagonism;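 active = inhibition of at least 50%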
EBI2 ag: counter-screen for EBI2 antagonists: EBI2 agonist activity | 2,400 tested, under 10 active | shares compounds with EBI2 antag | activation, % at 5 µM | EBI2-expressing cells, agonist mode, luminescence, 60 min; 0% vehicle, 100% 7α,25-dihydroxycholesterol control;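 active = activation of at least 50%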
bGal cs: beta-galactosidase inhibition counter-screen; shares compounds with EBI2 antag; purified beta-galactosidase, luminescent Galacton Star, 15 min; inhibition, % at 5 µM; 2,400 tested, 1% active; AID 652176;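 active = replicate-average signal at least 3 plate SD below neutral wells, shown as high inhibition, flagging enzyme-inhibiting false positives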;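 also: higher means stronger loss of beta-gal luminescence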
Hits are given with their value; - = inactive; . = no result shown. A selection: hits, their analogues and other compounds. The true share with any hit is near 1.8%.

SMILES	APJ antag	CCR6 antag	B2AR ag	EBI2 antag	APJ agonist	CXCR6 block	EBI2 conf	EBI2 ag	bGal cs
CC(=O)N(C)c1ccc(NC(=S)Nc2ccc(C(C)C)cc2)cc1	-	-	-	51.5	-	-	-	-	-
COc1ccc(NC(=O)Nc2ccc3c(c2)C(=O)N([C@@H](C)CO)C[C@@H](C)[C@@H](CN(C)CC2CCCCC2)O3)cc1	-	-	-	-	-	-	.	.	.
COc1cccc(NC(=O)C(Sc2nnc(Nc3ccccc3C)s2)c2ccccc2)c1 (configuration not stated)	-	-	-	46	-	-	-	-	-
O=C(CN1CCN(S(=O)(=O)c2ccc(Cl)c(Cl)c2)CC1)N1CCCC1	-	-	-	-	-	-	.	.	.
CCOc1ccc(NC(=S)Nc2ccccc2C2CC2)cc1	-	-	-	59.6	-	-	-	-	-
CC(=O)NC(=S)Nc1cccc2c(C)cc(C)nc12	-	-	-	-	-	-	.	.	.
CCCc1nn(-c2ccccc2)c2c1C(c1cccs1)C(C#N)=C(N)O2 (configuration not stated)	-	-	-	53.5	-	-	59.8	-	-
COCCCN1C(=O)c2ccc(C(=O)Nc3ccc(OC)cc3)cc2C1=O	-	-	-	58.1	-	-	-	-	-
O=C(NCCN1C(=O)S/C(=C\c2ccc(Cl)cc2)C1=O)c1ccc(F)c(S(=O)(=O)N2CCOCC2)c1	-	-	-	66.9	-	-	-	-	-
CC1(C)Cc2c(c(N3CCOCC3)nc3sc4c(NCc5ccco5)nnnc4c23)CS1	-	-	-	-	-	-	.	.	.
COCCN(C(=O)c1csnn1)C(C(=O)NC1CCCC1)c1ccc(C)cc1 (configuration not stated)	-	-	-	-	-	-	.	.	.
c1ccc(Cn2cc(CNc3ccccc3)nn2)cc1	-	-	-	49.0	-	-	-	-	-
C=CCN(C(=O)C1CSC2(C)CCC(=O)N12)c1nc(-c2ccccc2)cs1 (configuration not stated)	-	-	-	48	-	-	64	-	-
Cc1ccc(NC2=C(Cl)C(=O)c3ccccc3C2=O)cc1	.	-	-	-	.	-	.	.	.
COc1ccc([C@H]2CN(c3ccc(OC)cc3)C(=O)[C@@H]2CC(=O)Nc2ccccc2)cc1	.	.	.	46	.	-	53	-	-
COc1cc(/C=C/C(=O)c2ccc(Cl)s2)cc(OC)c1O	-	-	-	45	-	-	-	-	-
S=C(c1ccccc1)N1CCN(c2ccccc2)CC1	.	-	-	-	.	-	.	.	.
O=C(/C=C/c1cccc(F)c1)N1CCN(c2ncccn2)CC1	-	-	-	90	-	-	69	-	-
Nc1nnc(SCC(=O)OCC(=O)c2ccccc2)s1	-	-	-	-	-	-	.	.	.
Cc1ccc(CNC(=O)c2ccc(N3CCc4ccccc43)c([N+](=O)[O-])c2)cc1	-	-	-	37	-	-	-	-	-
CCOc1ccc(N(CC(=O)NCCSc2ccccn2)S(=O)(=O)c2ccc(Cl)cc2)cc1	-	-	-	-	-	-	.	.	.
Oc1cccc(C(O)CNCc2ccc(-c3ccccc3)cc2)c1 (configuration not stated)	-	-	-	-	-	-	.	.	.
Cc1cccc(C(=O)Nc2cccc3cccnc23)c1	-	-	-	-	-	-	.	.	.
O=C(/C=C/c1ccc(Cl)cc1)N1CCN(c2ccc(Cl)cc2[N+](=O)[O-])CC1	-	-	-	98	-	-	80	-	-
O=C(/C=C/c1cccs1)N1CCN(c2ccccc2F)CC1	-	-	-	50	-	-	52	-	-
SMILES	APJ antag	CCR6 antag	B2AR ag	EBI2 antag	APJ agonist	CXCR6 block	EBI2 conf	EBI2 ag	bGal cs
O=C(COc1cc2oc(=O)c3c(c2cc1Cl)CCC3)NCCCN1CCCC1=O	-	-	-	-	-	-	.	.	.
COc1ccc(N(CC(=O)NCCOc2ccccc2)S(=O)(=O)c2ccc(C)cc2)cc1	-	-	-	86.6	-	-	63.8	-	-
O=C(c1ccco1)N1CCc2[nH]nc(-c3ccc(Cl)cc3)c2C1	-	-	-	41	-	-	-	-	-
O=[N+]([O-])c1ccc(NN=Cc2cccc(O)c2)nc1	.	-	-	-	.	-	.	.	.
CC(CN1CCCCC1)NC(=O)c1scnc1-c1ccccc1 (configuration not stated)	.	.	.	-	.	-	.	.	.
O=C(c1cccc(F)c1)N1CCN(C(=O)c2cc(-c3ccc(Cl)cc3Cl)on2)CC1	-	-	-	44.5	-	-	-	-	-
O=C(Nc1cccc(Cl)c1)c1csc([C@H]2C[C@H](O)[C@@H](CO)O2)n1	.	.	.	-	.	-	.	.	.
COc1ccc2nc(C)cc(SCC(=O)NNC(=O)COc3ccc(C)cc3)c2c1	-	-	-	67.0	-	-	-	-	-
O=C(/C=C/c1ccccc1Cl)N1CCN(c2ncccn2)CC1	-	-	-	60	-	-	-	-	-
O=C(CCCCCn1c(=O)[nH]c2ccsc2c1=O)NCc1cccs1	-	-	-	-	-	-	.	.	.
COc1ccc(OC)c(CN2C(=O)CN(S(C)(=O)=O)CC2(C)C(=O)NCc2ccccc2)c1 (configuration not stated)	.	.	.	-	.	.	.	.	.
C=CCC1(CC=C)CCCN1C(=O)C1CCC(=O)N(CCc2ccccc2)C1 (configuration not stated)	-	-	-	45.5	-	-	-	-	-
CCc1ccc(/C=C/C(=O)c2ccc(N3CCOCC3)cc2)cc1	-	-	-	83	-	-	53	-	-
Cc1ccc(CNC(=O)c2ccc(N3CCC4(CC3)CC(c3ccccc3)=NO4)c(N)c2)cc1	-	-	-	45	-	-	-	-	-
CC(=O)Nc1ccc(S(=O)(=O)N2CCN(CC(O)COc3ccc4ccccc4c3)CC2)cc1 (configuration not stated)	-	-	-	57	-	-	-	-	-
COc1cccc(NC(=O)N2CCC(NC(=O)c3ccco3)CC2)c1	-	-	-	-	-	-	.	.	.
COc1ccc(CCNc2ccc(C)cc2)cc1	-	-	-	54	-	-	-	-	-

Source: PubChem (several laboratories)
